Measured values taken from ChEMBL document CHEMBL3098111, “Discovery of 2,5-diarylnicotinamides as selective orexin-2 receptor antagonists (2-SORAs)” (Bioorg Med Chem Lett, 2013).
Calls of active or inactive are those of the source. The calls are words filed in the database; no cut-off is given here.

Columns and labels:
[1] = molecular target: Estrogen receptor (Homo sapiens) (UniProt P03372); assay: Inhibition of human ERalpha receptor at 10 uM relative to control
[2] = molecular target: Endothelin receptor type B (Homo sapiens) (UniProt P24530); assay: Inhibition of human ETB receptor at 10 uM relative to control
[3] = molecular target: D(1A) dopamine receptor (Homo sapiens) (UniProt P21728); assay: Inhibition of human dopamine D1 receptor at 10 uM relative to control
[4] = molecular target: C-C chemokine receptor type 1 (Homo sapiens) (UniProt P32246); assay: Inhibition of human CCR1 at 10 uM relative to control
[5] = molecular target: Calcitonin receptor (Homo sapiens) (UniProt P30988); assay: Inhibition of human calcitonin receptor at 10 uM relative to control
Chain of Calcitonin receptor (Homo sapiens) (P30988 whole entry): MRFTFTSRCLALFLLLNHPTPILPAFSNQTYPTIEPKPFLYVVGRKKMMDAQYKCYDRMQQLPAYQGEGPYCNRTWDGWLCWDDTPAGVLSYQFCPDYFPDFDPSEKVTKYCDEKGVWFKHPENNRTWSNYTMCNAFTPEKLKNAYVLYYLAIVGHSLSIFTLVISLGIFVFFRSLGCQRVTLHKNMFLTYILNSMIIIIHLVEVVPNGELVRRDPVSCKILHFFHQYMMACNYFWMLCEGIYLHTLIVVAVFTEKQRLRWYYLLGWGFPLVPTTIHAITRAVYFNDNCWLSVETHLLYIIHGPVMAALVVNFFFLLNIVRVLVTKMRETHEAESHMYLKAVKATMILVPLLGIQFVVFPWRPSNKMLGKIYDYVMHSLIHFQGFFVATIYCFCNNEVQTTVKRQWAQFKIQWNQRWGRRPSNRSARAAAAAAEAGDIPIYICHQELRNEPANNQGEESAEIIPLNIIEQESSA

[6] = molecular target: Calcitonin gene-related peptide type 1 receptor (Homo sapiens) (UniProt Q16602); assay: Inhibition of human CGRP1 at 10 uM relative to control
[7] = molecular target: B1 bradykinin receptor (Homo sapiens) (UniProt P46663); assay: Inhibition of human bradykinin B1 receptor at 10 uM relative to control
Chain of B1 bradykinin receptor (Homo sapiens) (P46663 whole entry): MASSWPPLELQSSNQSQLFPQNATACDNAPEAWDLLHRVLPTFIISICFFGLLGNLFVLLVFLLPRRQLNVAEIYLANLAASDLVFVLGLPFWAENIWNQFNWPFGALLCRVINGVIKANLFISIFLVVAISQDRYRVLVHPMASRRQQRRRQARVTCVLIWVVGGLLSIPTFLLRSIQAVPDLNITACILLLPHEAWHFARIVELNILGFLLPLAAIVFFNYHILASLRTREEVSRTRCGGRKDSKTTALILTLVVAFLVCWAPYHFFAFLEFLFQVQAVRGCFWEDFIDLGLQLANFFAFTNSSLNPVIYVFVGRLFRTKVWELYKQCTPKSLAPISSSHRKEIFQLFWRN

[8] = molecular target: Natriuretic peptides A (Cavia porcellus) (UniProt P27596); assay: Inhibition of guinea pig atrial natriuretic factor at 10 uM relative to control; details: Cardiac atrium
Chain of Natriuretic peptides A (Cavia porcellus) (P27596 whole entry): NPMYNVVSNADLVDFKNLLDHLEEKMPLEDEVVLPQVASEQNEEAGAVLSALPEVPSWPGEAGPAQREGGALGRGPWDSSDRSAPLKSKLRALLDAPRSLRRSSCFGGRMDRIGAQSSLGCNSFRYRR

[9] = molecular target: Androgen receptor (Rattus norvegicus) (UniProt P15207); assay: Inhibition of rat androgen receptor at 10 uM relative to control
[10] = molecular target: Tyrosine-protein phosphatase non-receptor type 1 (Homo sapiens) (UniProt P18031); assay: Inhibition of human PTP1B at 10 uM relative to control
[11] = molecular target: Protein kinase C alpha type (Homo sapiens) (UniProt P17252); assay: Inhibition of human PRKCA at 100 uM relative to control
[12] = molecular target: Macrophage metalloelastase (Homo sapiens) (UniProt P39900); assay: Inhibition of human MMP-12 at 10 uM relative to control
[13] = molecular target: Caspase-8 (Homo sapiens) (UniProt Q14790); assay: Inhibition of human caspase 8 at 10 uM relative to control
Chain of Caspase-8 (Homo sapiens) (Q14790 217-374 limits assumed): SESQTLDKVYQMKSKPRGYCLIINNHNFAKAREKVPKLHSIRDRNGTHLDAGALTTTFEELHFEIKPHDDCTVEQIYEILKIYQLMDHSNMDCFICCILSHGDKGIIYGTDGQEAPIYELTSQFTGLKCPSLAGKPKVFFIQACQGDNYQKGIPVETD
Chain of Caspase-8 (Homo sapiens) (Q14790 385-479 limits assumed): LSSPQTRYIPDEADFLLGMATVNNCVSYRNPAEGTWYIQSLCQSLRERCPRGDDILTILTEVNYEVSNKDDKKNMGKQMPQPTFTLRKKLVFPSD

[14] = molecular target: Caspase-6 (Homo sapiens) (UniProt P55212); assay: Inhibition of human caspase 6 at 10 uM relative to control
[15] = molecular target: Nitric oxide synthase 1 (Rattus norvegicus) (UniProt P29476); assay: Inhibition of rat nNOS at 10 uM relative to control
[16] = molecular target: Polyunsaturated fatty acid lipoxygenase ALOX12 (Homo sapiens) (UniProt P18054); assay: Inhibition of human 12-lipoxygenase at 10 uM relative to control
Chain of Polyunsaturated fatty acid lipoxygenase ALOX12 (Homo sapiens) (P18054 whole entry): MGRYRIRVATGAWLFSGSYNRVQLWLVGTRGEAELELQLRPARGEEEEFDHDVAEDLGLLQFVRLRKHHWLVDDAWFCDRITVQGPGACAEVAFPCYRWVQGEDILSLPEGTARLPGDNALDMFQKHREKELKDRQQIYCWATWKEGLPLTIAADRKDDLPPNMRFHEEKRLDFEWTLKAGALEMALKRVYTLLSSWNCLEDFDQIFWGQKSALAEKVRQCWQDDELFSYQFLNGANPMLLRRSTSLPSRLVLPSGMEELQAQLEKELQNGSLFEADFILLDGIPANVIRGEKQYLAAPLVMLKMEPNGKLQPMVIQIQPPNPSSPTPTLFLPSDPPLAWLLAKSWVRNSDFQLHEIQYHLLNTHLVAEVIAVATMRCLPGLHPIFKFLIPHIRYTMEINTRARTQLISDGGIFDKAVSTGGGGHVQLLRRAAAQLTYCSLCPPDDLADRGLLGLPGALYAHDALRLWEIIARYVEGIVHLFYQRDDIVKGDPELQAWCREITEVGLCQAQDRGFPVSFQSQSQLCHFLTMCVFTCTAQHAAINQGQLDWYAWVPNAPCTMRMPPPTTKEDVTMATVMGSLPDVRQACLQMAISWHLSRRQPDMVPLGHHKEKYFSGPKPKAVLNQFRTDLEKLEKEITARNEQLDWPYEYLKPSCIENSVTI

[17] = molecular target: T1, Mu-type opioid receptor (Homo sapiens, UniProt P35372); assay: Inhibition of human mu opioid receptor at 10 uM relative to control
T1 sequence (P35372 whole entry): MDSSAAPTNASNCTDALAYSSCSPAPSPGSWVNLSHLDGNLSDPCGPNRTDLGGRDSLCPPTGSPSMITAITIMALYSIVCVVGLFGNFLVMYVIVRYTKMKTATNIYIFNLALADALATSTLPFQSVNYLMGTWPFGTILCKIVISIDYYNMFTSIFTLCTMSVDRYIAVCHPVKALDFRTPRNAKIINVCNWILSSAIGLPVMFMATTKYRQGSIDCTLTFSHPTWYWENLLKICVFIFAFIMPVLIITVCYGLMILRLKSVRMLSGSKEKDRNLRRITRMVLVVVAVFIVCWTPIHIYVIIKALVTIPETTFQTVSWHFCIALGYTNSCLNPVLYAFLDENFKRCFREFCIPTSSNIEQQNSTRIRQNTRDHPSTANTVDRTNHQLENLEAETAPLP

[18] = molecular target: D(3) dopamine receptor (Homo sapiens, UniProt P35462); assay: Inhibition of human dopamine D3 receptor at 10 uM relative to control
[19] = test system: Rattus norvegicus; assay: Antiinsomnic activity in rat EEG model assessed as decrease in active wake time at 15 mg/kg, po; type: functional, organism-based; set-up: dose 15 mg/kg
Procedure, shortened: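 Rats with EEG telemetry given 15 mg/kg orally during their active period, vehicle 20% Vitamin E TPGS in water. Sleep architecture (active wake, light sleep, delta and REM sleep) scored from EEG.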

[20] = molecular target: Vasopressin V2 receptor (Homo sapiens) (UniProt P30518); assay: Inhibition of human V2 receptor at 10 uM relative to control
[21] = species: Oryctolagus cuniculus; assay: Inhibition of rabbit monoamine transporter at 0.1 uM relative to control
[22] = molecular target: Sodium-dependent dopamine transporter (Homo sapiens) (UniProt Q01959); assay: Inhibition of human DAT at 10 uM relative to control
[23] = species: Rattus norvegicus; assay: Inhibition of rat choline transporter at 10 uM relative to control
[24] = molecular target: Thyrotropin-releasing hormone receptor (Rattus norvegicus) (UniProt Q01717); assay: Inhibition of rat TRH receptor at 10 uM relative to control
Chain of Thyrotropin-releasing hormone receptor (Rattus norvegicus) (Q01717 whole entry): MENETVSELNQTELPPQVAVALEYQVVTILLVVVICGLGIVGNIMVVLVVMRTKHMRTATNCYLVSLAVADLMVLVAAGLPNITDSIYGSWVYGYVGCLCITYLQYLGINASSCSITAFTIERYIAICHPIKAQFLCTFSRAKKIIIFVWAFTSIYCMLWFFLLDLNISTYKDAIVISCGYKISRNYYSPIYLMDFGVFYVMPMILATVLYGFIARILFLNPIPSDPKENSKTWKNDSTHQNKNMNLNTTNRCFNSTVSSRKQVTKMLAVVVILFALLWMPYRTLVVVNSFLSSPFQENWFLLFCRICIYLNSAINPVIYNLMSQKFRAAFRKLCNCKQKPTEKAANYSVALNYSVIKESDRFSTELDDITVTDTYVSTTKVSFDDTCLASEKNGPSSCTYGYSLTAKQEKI

[25] = species: Rattus norvegicus; assay: Inhibition of rat sodium channel site 2 at 10 uM relative to control
[26] = molecular target: 5-hydroxytryptamine receptor 3A (Homo sapiens) (UniProt P46098); assay: Inhibition of human 5-HT3 receptor at 10 uM relative to control
[27] = molecular target: 5-hydroxytryptamine receptor 2B (Homo sapiens, UniProt P41595); assay: Inhibition of human 5-HT2B receptor at 10 nM relative to control
[28] = species: Rattus norvegicus; assay: Inhibition of rat 5-HT2 receptor at 10 uM relative to control
[29] = molecular target: Prostaglandin D2 receptor (Homo sapiens) (UniProt Q13258); assay: Inhibition of human prostanoid DP receptor at 10 uM relative to control
Chain of Prostaglandin D2 receptor (Homo sapiens) (Q13258 whole entry): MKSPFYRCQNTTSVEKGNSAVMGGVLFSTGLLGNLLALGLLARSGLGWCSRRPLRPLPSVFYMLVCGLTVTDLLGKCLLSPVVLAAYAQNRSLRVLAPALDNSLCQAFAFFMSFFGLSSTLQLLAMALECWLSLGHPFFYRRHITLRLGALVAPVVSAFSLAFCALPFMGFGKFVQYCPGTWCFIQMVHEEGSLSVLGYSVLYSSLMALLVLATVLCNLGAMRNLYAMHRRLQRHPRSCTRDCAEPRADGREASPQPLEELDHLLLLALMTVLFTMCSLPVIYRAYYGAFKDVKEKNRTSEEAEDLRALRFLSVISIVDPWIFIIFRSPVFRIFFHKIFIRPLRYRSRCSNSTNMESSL

[30] = molecular target: Peroxisome proliferator-activated receptor gamma (Homo sapiens) (UniProt P37231); assay: Inhibition of human PPARgamma at 10 uM relative to control
[31] = molecular target: Peroxisome proliferator-activated receptor alpha (Homo sapiens) (UniProt Q07869); assay: Inhibition of human PPARalpha at 10 uM relative to control
[32] = molecular target: Small conductance calcium-activated potassium channel (Rattus norvegicus) (UniProt P70604+P70606+P70605); assay: Inhibition of rat potassium channel [SKCA] at 10 uM relative to control; type: protein assay
[33] = molecular target: Nociceptin receptor (Homo sapiens) (UniProt P41146); assay: Inhibition of human ORL1 receptor at 10 uM relative to control
[34] = molecular target: T1, Mu-type opioid receptor; assay: Inhibition of human mu opioid receptor at 10 nM relative to control
[35] = molecular target: T1, Mu-type opioid receptor; assay: Inhibition of human mu opioid receptor at 0.1 uM relative to control
[36] = molecular target: T1, Mu-type opioid receptor; assay: Inhibition of human mu opioid receptor at 1 uM relative to control
[37] = molecular target: Muscarinic acetylcholine receptor M2 (Homo sapiens) (UniProt P08172); assay: Inhibition of human muscarinic M2 receptor at 10 uM relative to control
Chain of Muscarinic acetylcholine receptor M2 (Homo sapiens) (P08172 whole entry): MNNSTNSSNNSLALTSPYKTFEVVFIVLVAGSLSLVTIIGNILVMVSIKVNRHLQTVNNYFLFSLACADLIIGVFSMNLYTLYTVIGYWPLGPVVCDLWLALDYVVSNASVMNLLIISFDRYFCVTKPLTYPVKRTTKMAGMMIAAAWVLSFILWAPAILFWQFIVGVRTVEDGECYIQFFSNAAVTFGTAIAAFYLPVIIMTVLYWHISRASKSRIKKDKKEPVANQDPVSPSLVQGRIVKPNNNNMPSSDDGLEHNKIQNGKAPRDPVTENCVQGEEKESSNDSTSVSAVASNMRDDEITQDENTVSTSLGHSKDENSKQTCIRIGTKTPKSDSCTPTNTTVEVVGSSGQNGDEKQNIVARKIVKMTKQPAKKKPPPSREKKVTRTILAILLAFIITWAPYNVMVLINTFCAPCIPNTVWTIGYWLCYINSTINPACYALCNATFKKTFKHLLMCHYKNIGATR

[38] = molecular target: Muscarinic acetylcholine receptor M1 (Homo sapiens) (UniProt P11229); assay: Inhibition of human muscarinic M1 receptor at 10 uM relative to control
[39] = molecular target: Melanocortin receptor 5 (Homo sapiens) (UniProt P33032); assay: Inhibition of human MC5 receptor at 10 uM relative to control
[40] = molecular target: Melanocortin receptor 4 (Homo sapiens) (UniProt P32245); assay: Inhibition of human MC4 receptor at 10 uM relative to control
Chain of Melanocortin receptor 4 (Homo sapiens) (P32245 whole entry): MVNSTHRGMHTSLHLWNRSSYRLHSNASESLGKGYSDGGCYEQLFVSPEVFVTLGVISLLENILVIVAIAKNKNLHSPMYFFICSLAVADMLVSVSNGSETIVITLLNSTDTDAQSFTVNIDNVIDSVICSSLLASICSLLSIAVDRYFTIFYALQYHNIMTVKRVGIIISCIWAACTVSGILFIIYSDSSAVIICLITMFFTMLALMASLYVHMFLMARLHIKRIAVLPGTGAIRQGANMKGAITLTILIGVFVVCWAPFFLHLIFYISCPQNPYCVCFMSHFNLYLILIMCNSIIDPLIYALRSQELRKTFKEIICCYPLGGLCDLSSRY

[41] = molecular target: Histamine H3 receptor (Homo sapiens) (UniProt Q9Y5N1); assay: Inhibition of human histamine H3 receptor at 10 uM relative to control
Chain of Histamine H3 receptor (Homo sapiens) (Q9Y5N1 whole entry): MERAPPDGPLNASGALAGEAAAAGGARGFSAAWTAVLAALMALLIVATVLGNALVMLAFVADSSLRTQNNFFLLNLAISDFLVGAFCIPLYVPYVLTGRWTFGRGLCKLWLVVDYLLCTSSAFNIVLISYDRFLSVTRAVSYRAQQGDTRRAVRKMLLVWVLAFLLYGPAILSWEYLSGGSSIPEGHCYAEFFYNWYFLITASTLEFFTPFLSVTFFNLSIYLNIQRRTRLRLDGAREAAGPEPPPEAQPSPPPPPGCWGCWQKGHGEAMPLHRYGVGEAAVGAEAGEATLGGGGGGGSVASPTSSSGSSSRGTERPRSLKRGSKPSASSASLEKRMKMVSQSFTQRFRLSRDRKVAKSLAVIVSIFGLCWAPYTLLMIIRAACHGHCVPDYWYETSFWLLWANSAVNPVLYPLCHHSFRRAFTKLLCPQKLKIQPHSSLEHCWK

[42] = species: Rattus norvegicus; assay: Inhibition of rat glutamate receptor at 10 uM relative to control
[43] = molecular target: Glutamate NMDA receptor (Rattus norvegicus) (UniProt P35439+Q00959+Q00960+Q00961+Q62645+Q8VHN2+Q9R1M7); assay: Inhibition of rat NMDA receptor glycine binding site at 10 uM relative to control; type: protein-complex assay
[44] = species: Rattus norvegicus; assay: Inhibition of rat GABAA central type receptor muscimol binding site at 10 uM relative to control
[45] = species: Rattus norvegicus; assay: Inhibition of rat GABAA chloride channel TBOB binding site at 10 uM relative to control

Chain of Estrogen receptor (Homo sapiens) (P03372 whole entry): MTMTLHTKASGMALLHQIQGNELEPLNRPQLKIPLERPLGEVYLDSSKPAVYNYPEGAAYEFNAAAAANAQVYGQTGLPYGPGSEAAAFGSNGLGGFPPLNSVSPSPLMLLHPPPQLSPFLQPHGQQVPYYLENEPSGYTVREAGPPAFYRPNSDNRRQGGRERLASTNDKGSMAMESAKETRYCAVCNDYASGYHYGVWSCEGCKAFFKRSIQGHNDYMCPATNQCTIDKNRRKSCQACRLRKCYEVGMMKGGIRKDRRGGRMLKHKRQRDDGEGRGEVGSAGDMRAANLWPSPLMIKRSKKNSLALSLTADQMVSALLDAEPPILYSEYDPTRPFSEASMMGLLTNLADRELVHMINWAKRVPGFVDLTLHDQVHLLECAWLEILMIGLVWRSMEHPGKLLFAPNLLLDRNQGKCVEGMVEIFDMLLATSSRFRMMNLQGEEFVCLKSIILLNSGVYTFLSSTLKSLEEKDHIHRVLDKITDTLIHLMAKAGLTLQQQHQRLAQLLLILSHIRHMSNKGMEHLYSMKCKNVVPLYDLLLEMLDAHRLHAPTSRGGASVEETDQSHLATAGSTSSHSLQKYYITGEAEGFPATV

inhibition [1]: 20% | inhibition [2]: 8% | inhibition [3]: 2% | inhibition [4]: 21% | inhibition [5]: 9% | inhibition [6]: -10% | inhibition [7]: 3% | inhibition [8]: 1% | inhibition [9]: 7% | inhibition [10]: 1% | inhibition [11]: 29% | inhibition [12]: -6% | inhibition [13]: -1% | inhibition [14]: 7% | inhibition [15]: -1% | inhibition [16]: 11% | inhibition [17]: 62% | inhibition [18]: 51% | inhibition [20]: 0% | inhibition [21]: 7% | inhibition [22]: -7% | inhibition [23]: 1% | inhibition [24]: -3% | inhibition [25]: 39% | inhibition [26]: -3% | inhibition [27]: 6% | inhibition [28]: 17% | inhibition [29]: 16% | inhibition [30]: 3% | inhibition [31]: 5% | inhibition [32]: 9% | inhibition [33]: 9% | inhibition [34]: -3% | inhibition [35]: -3% | inhibition [36]: 26% | inhibition [37]: -8% | inhibition [38]: 0% | inhibition [39]: 9% | inhibition [40]: 6% | inhibition [41]: -3% | inhibition [42]: -6% | inhibition [43]: 9% | inhibition [44]: 9% | inhibition [45]: 8%
SMILES: COc1ccc(CNC(=O)c2cc(-c3cc(Cl)cc(Cl)c3)cnc2-c2cccnc2)cc1OC
Activity [19]: Active
